Calls of active or inactive are those of the source. The rule behind the calls is not given here.
How the values were obtained:
[1] = Cytotoxicity against chinese hamster RT16 cells expressing human FRalpha after 96 hrs by CellTitre-Blue fluorescence assay in presence of folic acid; format: functional, cell-based; conditions: Cricetulus griseus, RT16, 96 h
Procedure, shortened: (§1)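 CHO sublines were grown in FF-RPMI/DFBS; transfectants were maintained with G418. Cells were exposed to antifolate (0–1 μM) for 96 h at 37 °C with 2 nM LCV (RT16) or 25 nM LCV (R2/PCFT4). PC43-10 cells were grown in standard RPMI1640/DFBS instead. FRα specificity was tested by adding 200 nM folic acid. Viable cells were read by CellTiter-Blue fluorescence (ex 560/em 590), and IC50 was taken from dose–response curves; means of 3–10 experiments.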

[2] = tested on: R2; experiment: Cytotoxicity against chinese hamster R2 cells expressing human PCFT4 after 96 hrs by CellTitre-Blue fluorescence assay; format: functional, cell-based, Cricetulus griseus; conditions: R2, 96 h
[3] = tested on: R2; experiment: Cytotoxicity against chinese hamster R2 cells after 96 hrs by CellTitre-Blue fluorescence assay; conditions: Cricetulus griseus, R2, 96 h
[4] = Cytotoxicity against chinese hamster R2(VC) cells after 96 hrs by CellTitre-Blue fluorescence assay; format: functional, cell-based; conditions: Cricetulus griseus; procedure, shortened: as §1
[5] = tested on: KB; experiment: Cell cycle arrest in human KB cells assessed as accumulation at G2/M phase at 1 uM after 96 hrs by propidium iodide staining-based flow cytometry (reference value: 13.2%); format: functional
[6] = tested on: KB; experiment: Cell cycle arrest in human KB cells assessed as accumulation at sub-G1 phase at 1 uM after 96 hrs by propidium iodide staining-based flow cytometry (reference value: 3.5%); format: functional
[7] = tested on: KB; experiment: Induction of apoptosis in human KB cells assessed as late apoptotic cells at 1 uM after 96 hrs by Annexin V-FITC/7-AAD staining-based flow cytometry (reference value: 2.09%); format: functional
[8] = tested on: KB; experiment: Induction of apoptosis in human KB cells assessed as early apoptotic cells at 1 uM after 96 hrs by Annexin V-FITC/7-AAD staining-based flow cytometry (reference value: 0.485%); format: functional
[9] = tested on: KB; experiment: Cell cycle arrest in human KB cells assessed as accumulation at G1/G0 phase at 1 uM after 96 hrs by propidium iodide staining-based flow cytometry (reference value: 67.4%); format: functional
[10] = tested on: KB; experiment: Cell cycle arrest in human KB cells assessed as accumulation at S phase at 1 uM after 96 hrs by propidium iodide staining-based flow cytometry (reference value: 15.9%); format: functional
[11] = biological target: T1, Reduced folate transporter (Homo sapiens) (UniProt P41440); experiment: Inhibition of human RFC expressed in chinese hamster PC43-10 cells assessed as reduction of [3H]MTX uptake at 10 uM after 48 hrs by scintillation counting analysis relative to control; format: cell-based
T1 sequence (whole entry): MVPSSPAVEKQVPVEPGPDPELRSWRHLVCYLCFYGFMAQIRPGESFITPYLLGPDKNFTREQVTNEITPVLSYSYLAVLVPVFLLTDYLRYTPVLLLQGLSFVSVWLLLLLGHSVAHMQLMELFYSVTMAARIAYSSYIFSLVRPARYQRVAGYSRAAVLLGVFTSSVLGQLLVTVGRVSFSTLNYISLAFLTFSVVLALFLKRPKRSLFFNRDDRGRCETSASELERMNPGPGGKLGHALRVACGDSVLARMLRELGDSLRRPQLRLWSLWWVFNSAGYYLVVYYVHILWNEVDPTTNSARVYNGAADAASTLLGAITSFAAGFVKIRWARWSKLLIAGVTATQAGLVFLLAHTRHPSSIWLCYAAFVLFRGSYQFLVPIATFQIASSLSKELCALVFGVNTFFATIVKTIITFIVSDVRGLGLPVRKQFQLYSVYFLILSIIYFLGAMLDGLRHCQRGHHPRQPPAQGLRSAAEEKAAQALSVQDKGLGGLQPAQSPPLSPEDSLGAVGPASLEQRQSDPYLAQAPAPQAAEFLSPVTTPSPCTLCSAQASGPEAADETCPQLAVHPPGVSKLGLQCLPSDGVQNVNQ
Procedure, shortened: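 PC43-10 CHO cells expressing human RFC (~1.5 × 10^6) were seeded 48 h before assay. Uptake of 0.5 μM [3H]MTX was run in Hank's balanced salts for 2 min at 37 °C, with or without 10 μM unlabelled inhibitor, and stopped with ice-cold PBS. Cells were dissolved in 0.5 N NaOH, counted by scintillation and normalised to Folin-phenol protein (pmol/mg). RFC-null R2 cells gave baseline. Three experiments.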

[12] = tested on: KB; experiment: (§2) Inhibition of GARFTase in human KB cells assessed as incorporation of [14C]-glycine into [14C]-formyl GAR incubated 30 mins prior to [14C]-glycine addition measured after 16 hrs by radiometric assay in presence of azaserin; format: cell-based
Procedure, shortened: (§3)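 KB cells were preincubated 1 h in folate- and glutamine-free medium with 2 nM LCV and a range of drug concentrations. Azaserine (4 μM final) was added for 30 min, then 2 mM glutamine and [14C(U)]glycine (0.1 mCi/L) for 16 h at 37 °C. TCA extracts were ether-washed and run on AG1×8 anion exchange. [14C]formyl GAR was measured per mg protein, and IC50 was set against DMSO controls; three experiments.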

[13] = as §2; format: cell-based; procedure, shortened: as §3
[14] = tested on: KB; experiment: Induction of apoptosis in human KB cells assessed as necrotic cells at 1 uM after 96 hrs by Annexin V-FITC/7-AAD staining-based flow cytometry (RVB = 7.80%); format: functional
[15] = tested on: KB; experiment: Induction of apoptosis in human KB cells assessed as viable cells at 1 uM after 96 hrs by Annexin V-FITC/7-AAD staining-based flow cytometry (RVB = 89.6%); format: functional; conditions: read-out: Activity
[16] = biological target: Folate receptor alpha (Homo sapiens) (UniProt P15328); experiment: Displacement of [3H]folic acid from human FRalpha expressed in chinese hamster RT16 cells after 15 mins by scintillation counting analysis; format: cell-based
Folate receptor alpha (Homo sapiens), sequence (P15328 25-234 limits assumed): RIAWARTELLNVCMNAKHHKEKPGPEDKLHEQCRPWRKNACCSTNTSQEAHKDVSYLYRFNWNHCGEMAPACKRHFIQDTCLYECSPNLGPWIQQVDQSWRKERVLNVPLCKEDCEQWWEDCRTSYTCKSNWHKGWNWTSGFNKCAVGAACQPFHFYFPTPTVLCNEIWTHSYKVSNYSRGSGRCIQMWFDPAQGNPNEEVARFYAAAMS
Procedure, shortened: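 FRα-expressing RT16 CHO cells (~1.5 × 10^6) were grown as monolayers. Bound folates were stripped with ice-cold acetate buffer (pH 3.5), then neutralised with HEPES-buffered saline (pH 7.4). Cells were then competed with [3H]folic acid against graded unlabelled ligand. Bound label read by scintillation, normalised to Folin-phenol protein (pmol/mg). Relative affinity = inverse molar ratio for 50% displacement, folic acid set at 1. Three experiments.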

[17] = tested on: KB; experiment: Cytotoxicity against human KB cells expressing human RFC/FRalpha/PCFT after 96 hrs by CellTitre-Blue fluorescence assay in presence of adenosine; format: functional, cell-based
Procedure, shortened: (§4)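 KB cells were grown in FF-RPMI with DFBS and 2 nM LCV, exposed to antifolate (0–1 μM) for 96 h at 37 °C, and read by CellTiter-Blue fluorescence. IC50 was taken from dose–response curves relative to untreated cells. Protection arms added adenosine 60 μM, thymidine 10 μM, AICA 320 μM, or folic acid 200 nM. Means of 3–10 experiments.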

[18] = tested on: KB; experiment: Cytotoxicity against human KB cells expressing human RFC/FRalpha/PCFT after 96 hrs by CellTitre-Blue fluorescence assay in presence of AICA; format: functional, cell-based; procedure, shortened: as §4
[19] = tested on: KB; experiment: Cytotoxicity against human KB cells expressing human RFC/FRalpha/PCFT after 96 hrs by CellTitre-Blue fluorescence assay in presence of thymidine; format: functional, cell-based; procedure, shortened: as §4
[20] = Cytotoxicity against chinese hamster PC43-10 cells expressing human RFC after 96 hrs by CellTitre-Blue fluorescence assay; format: functional, cell-based; conditions: Cricetulus griseus, PC43-10, 96 h; procedure, shortened: as §1
[21] = tested on: KB; experiment: Cytotoxicity against human KB cells at 1 mM after 96 hrs by CellTitre-Blue fluorescence assay; format: functional; conditions: read-out: GI
Procedure, shortened: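 KB cells were exposed for 96 h at 37 °C to metformin (0–10 mM) or AICA (0–2 mM) in FF-RPMI/DFBS with 2 nM LCV. Growth was read by CellTiter-Blue fluorescence relative to drug-free cells.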

[22] = biological target: Bifunctional purine biosynthesis protein ATIC (Homo sapiens) (UniProt P31939); experiment: Inhibition of AICARFTase in human KB cells assessed as phosphorylated AMPK at 1 mM after 48 hrs by Western blot analysis; format: cell-based
Bifunctional purine biosynthesis protein ATIC (Homo sapiens), sequence (P31939 whole entry, looked up): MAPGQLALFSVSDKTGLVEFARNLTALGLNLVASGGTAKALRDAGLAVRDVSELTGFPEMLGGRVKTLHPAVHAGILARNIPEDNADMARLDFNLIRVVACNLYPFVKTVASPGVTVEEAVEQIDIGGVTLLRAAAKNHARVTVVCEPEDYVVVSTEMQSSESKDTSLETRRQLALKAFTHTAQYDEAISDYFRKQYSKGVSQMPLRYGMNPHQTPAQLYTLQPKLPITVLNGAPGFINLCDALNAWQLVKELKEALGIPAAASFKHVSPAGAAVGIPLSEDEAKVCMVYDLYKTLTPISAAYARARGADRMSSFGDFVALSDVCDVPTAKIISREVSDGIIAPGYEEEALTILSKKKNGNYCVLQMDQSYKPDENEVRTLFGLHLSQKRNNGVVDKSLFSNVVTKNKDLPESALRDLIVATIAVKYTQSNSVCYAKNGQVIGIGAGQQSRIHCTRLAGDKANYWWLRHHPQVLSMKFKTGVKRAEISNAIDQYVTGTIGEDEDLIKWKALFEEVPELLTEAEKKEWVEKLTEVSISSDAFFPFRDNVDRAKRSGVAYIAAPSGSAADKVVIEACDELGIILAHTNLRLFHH
Procedure, shortened: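 KB cells were treated for 48 h with 10 μM thymidine, or with AMPK activators (metformin 10 mM, AICA 1 mM, AICAR 1 mM) against a water/DMSO vehicle. Cells were sonicated in 10 mM Tris-HCl pH 7.0 with protease/phosphatase inhibitors. 90 μg protein was run on 4–20% SDS gels and blotted for phospho-AMPK, total AMPK and β-actin, with infrared detection.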

Nc1nc2[nH]cc(CCCCCCc3ccc(C(=O)N[C@@H](CCC(=O)O)C(=O)O)cc3)c2c(=O)[nH]1 gave an IC50 [1] of over 1 µM, an IC50 [2] of over 1 µM and an IC50 [3] of over 1 µM. For the same molecule, the IC50 [4] was over 1 µM.

With Cc1nc(=O)c2cc(CN(C)c3ccc(C(=O)N[C@@H](CCC(=O)O)C(=O)O)s3)ccc2[nH]1 [RALTITREXED] the IC50 [4] was over 1 µM.

Molecule Nc1nc2[nH]c(CCCCc3ccc(C(=O)N[C@@H](CCC(=O)O)C(=O)O)cc3)cc2c(=O)[nH]1 has an Activity [5] of 1.2%, an Activity [6] of 45.1% and an Activity [7] of 28.8%. It also gave an Activity [8] of 35.5%, an Activity [9] of 22.3% and an Activity [10] of 31.4%. For the same molecule, the inhibition [11] was under 25%, the inhibition [12] was “Dose-dependent effect” and the IC50 [13] was 0.00571 µM. The IC50 [4] was over 1 µM, the Activity [14] was 0.748% and the viability at 1 µM [15] was 35%. For the same molecule, the Activity [16] was “Active”.

Nc1nc2[nH]cc(Cc3ccc(C(=O)N[C@@H](CCC(=O)O)C(=O)O)cc3)c2c(=O)[nH]1 showed an IC50 [1] of over 1 µM, an IC50 [2] of over 1 µM and an IC50 [3] of over 1 µM. For the same molecule, the IC50 [4] was over 1 µM.

With Nc1nc2[nH]cc(CCCCCc3ccc(C(=O)N[C@@H](CCC(=O)O)C(=O)O)cc3)c2c(=O)[nH]1 the Activity [17] was “inactive”, the IC50 [1] was over 1 µM and the IC50 [2] was over 1 µM. The IC50 [3] was over 1 µM, the Activity [18] was “inactive” and the IC50 [4] was over 1 µM. For the same molecule, the Activity [19] was “Active”.

For Nc1nc2[nH]c(CCCc3ccc(C(=O)N[C@@H](CCC(=O)O)C(=O)O)cc3)cc2c(=O)[nH]1, the IC50 [3] was over 1 µM, the IC50 [20] was 0.649 µM and the IC50 [4] was over 1 µM.

With NC(=O)c1[nH]cnc1N the inhibition of growth at 1000 µM [21] was 20% and the inhibition [22] was “inactive”.
